Holding throughout (format): protein-complex assay
The target in assay [1] is T1, GABA-A receptor; alpha-6/beta-3/gamma-2 (Homo sapiens, UniProt P18507+P28472+Q16445). Description: Inhibition of Gamma-aminobutyric acid A receptor alpha-6-beta-3-gamma-2 at 1 uM. A digest of the protocol:
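Competition binding on Ltk⁻ cells expressing human α6β3γ2, radioligand [³H]Ro 15-4513. Cells scraped into PBS, spun at 3000g, resuspended in 10 mM KH₂PO₄/100 mM KCl pH 7.4. Nonspecific binding with 10⁻⁵ M diazepam; 1 h to equilibrium at 4 °C; filtration, ice-cold buffer wash, scintillation counting.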

Assay [2] has as its target T2, GABA-A receptor; alpha-5/beta-3/gamma-2 (Homo sapiens, UniProt P18507+P28472+P31644).
T2 sequence (P18507 whole entry): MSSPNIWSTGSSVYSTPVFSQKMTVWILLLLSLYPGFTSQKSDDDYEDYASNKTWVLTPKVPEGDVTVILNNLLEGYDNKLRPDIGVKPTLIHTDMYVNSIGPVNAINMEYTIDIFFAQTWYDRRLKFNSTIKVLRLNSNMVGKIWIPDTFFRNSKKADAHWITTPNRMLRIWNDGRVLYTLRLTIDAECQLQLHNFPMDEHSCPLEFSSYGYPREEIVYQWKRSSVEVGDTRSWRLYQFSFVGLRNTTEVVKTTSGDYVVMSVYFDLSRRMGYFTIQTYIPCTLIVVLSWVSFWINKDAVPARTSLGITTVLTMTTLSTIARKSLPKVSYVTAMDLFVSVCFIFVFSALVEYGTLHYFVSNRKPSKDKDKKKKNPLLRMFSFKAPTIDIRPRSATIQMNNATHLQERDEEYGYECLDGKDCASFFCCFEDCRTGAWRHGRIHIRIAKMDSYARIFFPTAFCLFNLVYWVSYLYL
T2 sequence (P28472 whole entry): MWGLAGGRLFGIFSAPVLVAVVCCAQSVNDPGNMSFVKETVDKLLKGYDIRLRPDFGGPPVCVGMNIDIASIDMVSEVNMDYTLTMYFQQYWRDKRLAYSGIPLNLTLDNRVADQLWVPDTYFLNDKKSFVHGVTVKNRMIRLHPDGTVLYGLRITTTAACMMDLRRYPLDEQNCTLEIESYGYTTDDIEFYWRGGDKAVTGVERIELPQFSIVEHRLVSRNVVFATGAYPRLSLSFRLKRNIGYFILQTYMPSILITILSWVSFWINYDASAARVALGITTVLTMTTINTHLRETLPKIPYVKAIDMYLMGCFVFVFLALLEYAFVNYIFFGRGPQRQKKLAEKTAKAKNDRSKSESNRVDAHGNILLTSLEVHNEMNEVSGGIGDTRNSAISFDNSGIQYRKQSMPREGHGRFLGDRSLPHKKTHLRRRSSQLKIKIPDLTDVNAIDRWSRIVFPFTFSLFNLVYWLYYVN
T2 sequence (P31644 whole entry): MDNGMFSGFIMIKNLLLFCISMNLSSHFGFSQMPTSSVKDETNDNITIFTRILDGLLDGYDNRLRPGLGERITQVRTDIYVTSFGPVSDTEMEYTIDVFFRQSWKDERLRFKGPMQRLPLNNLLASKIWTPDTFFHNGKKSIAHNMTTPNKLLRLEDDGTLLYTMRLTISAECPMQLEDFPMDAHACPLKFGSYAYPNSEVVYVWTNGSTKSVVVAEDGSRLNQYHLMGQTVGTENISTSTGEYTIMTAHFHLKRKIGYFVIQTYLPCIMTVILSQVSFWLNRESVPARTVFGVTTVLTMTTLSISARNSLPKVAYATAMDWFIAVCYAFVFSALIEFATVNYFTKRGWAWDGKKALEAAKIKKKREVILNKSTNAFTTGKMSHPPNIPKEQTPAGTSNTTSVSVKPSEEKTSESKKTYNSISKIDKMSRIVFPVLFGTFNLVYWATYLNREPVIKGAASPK
Description: Binding affinity for Gamma-aminobutyric acid A receptor alpha-5-beta-3-gamma-2.

For assay [3], the target named is T3, GABA-A receptor; alpha-1/beta-3/gamma-2 (Homo sapiens) (UniProt P14867+P18507+P28472). Description: Inhibition of GABA-A benzodiazepine receptor alpha-1-beta-3-gamma-2 subunits at 1 uM.
The target of assay [4] is GABA-A receptor; alpha-2/beta-3/gamma-2 (Homo sapiens) (UniProt P18507+P28472+P47869). Description: Inhibition of GABA-A benzodiazepine receptor alpha-2-beta-3-gamma-2 subunits at 1 uM.
The target of assay [5] is GABA-A receptor; alpha-3/beta-3/gamma-2 (Homo sapiens) (UniProt P18507+P28472+P34903). Put plainly: Inhibition of GABA-A benzodiazepine receptor alpha-3-beta-3-gamma-2 subunits at 1 uM.
Assay [6] has as its target T1, GABA-A receptor; alpha-6/beta-3/gamma-2. Put plainly: Binding affinity against Gamma-aminobutyric acid A receptor alpha-6-beta-3-gamma-2. The procedure, abridged: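 Cells scraped into PBS, spun at 3000g, resuspended in 10 mM KH₂PO₄/100 mM KCl pH 7.4. Nonspecific binding with 10⁻⁵ M diazepam; 1 h to equilibrium at 4 °C; filtration, ice-cold buffer wash, scintillation counting.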

Assay [7] concerns the target T4, GABA-A receptor; alpha-1/beta-3/gamma-2 (Homo sapiens, UniProt P14867+P18507+P28472).
T4 sequence (P14867 whole entry): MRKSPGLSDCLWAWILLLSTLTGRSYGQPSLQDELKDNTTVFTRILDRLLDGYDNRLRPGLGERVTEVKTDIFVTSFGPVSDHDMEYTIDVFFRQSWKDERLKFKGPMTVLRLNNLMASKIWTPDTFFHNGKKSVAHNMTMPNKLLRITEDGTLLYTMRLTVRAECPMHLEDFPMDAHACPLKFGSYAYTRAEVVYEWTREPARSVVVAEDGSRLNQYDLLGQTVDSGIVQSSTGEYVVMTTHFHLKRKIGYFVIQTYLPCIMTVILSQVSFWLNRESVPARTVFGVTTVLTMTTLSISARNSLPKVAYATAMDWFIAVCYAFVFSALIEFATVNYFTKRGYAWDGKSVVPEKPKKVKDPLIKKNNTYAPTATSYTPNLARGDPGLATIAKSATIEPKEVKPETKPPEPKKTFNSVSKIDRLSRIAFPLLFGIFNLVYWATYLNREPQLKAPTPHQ
T4 sequence (P18507 whole entry): T2 sequence (P18507 whole entry)
T4 sequence (P28472 whole entry): T2 sequence (P28472 whole entry)
Put plainly: Binding affinity against alpha-1-beta-3-gamma-2 GABAA/BzR receptor subtype.

Assay [8] addresses T3, GABA-A receptor; alpha-1/beta-3/gamma-2 (Homo sapiens). Description: It is the ratio of Ki value for alpha-1-beta-3-gamma-2 to that of alpha-5-beta-3-gamma-2.
Assay [9] addresses T5, GABA-A receptor; alpha-3/beta-3/gamma-2 (Homo sapiens, UniProt P18507+P28472+P34903).
T5 sequence (P18507 whole entry): T2 sequence (P18507 whole entry)
T5 sequence (P28472 whole entry): T2 sequence (P28472 whole entry)
T5 sequence (P34903 whole entry): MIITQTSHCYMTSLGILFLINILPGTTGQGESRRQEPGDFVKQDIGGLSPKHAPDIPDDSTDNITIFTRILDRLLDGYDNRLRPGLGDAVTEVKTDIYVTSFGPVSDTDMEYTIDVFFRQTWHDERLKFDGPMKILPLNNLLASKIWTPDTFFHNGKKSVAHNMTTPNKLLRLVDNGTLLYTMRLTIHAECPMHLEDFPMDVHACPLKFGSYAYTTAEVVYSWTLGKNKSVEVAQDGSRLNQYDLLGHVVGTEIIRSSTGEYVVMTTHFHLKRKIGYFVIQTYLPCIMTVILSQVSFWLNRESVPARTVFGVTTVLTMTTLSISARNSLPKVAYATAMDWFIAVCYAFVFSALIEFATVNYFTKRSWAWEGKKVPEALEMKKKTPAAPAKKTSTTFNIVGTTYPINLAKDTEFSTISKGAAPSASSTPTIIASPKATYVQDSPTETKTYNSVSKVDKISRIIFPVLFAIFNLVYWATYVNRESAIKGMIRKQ
Description: Binding affinity against alpha-3-beta-3-gamma-2 GABAA/BzR receptor subtype.

Assay [10] deals with T6, GABA-A receptor; alpha-2/beta-3/gamma-2 (Homo sapiens, UniProt P18507+P28472+P47869).
T6 sequence (P18507 whole entry): T2 sequence (P18507 whole entry)
T6 sequence (P28472 whole entry): T2 sequence (P28472 whole entry)
T6 sequence (P47869 whole entry): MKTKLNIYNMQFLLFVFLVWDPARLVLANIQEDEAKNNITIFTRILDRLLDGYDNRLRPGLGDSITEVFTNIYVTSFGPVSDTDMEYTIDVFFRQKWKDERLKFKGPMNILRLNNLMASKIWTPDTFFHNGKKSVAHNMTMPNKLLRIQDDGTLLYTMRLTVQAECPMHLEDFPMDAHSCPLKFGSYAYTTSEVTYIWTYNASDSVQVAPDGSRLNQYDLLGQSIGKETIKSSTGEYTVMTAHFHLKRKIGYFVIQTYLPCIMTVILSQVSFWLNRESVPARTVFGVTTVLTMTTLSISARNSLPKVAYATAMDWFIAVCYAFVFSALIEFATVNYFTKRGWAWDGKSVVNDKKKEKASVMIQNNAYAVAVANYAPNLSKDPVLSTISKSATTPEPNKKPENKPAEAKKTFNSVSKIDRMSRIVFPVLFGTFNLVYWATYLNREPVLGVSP
Put plainly: Binding affinity tested against alpha-2-beta-3-gamma-2 GABAA/BzR receptor subtype.

T1 sequence (Q16445 whole entry, one chain of several): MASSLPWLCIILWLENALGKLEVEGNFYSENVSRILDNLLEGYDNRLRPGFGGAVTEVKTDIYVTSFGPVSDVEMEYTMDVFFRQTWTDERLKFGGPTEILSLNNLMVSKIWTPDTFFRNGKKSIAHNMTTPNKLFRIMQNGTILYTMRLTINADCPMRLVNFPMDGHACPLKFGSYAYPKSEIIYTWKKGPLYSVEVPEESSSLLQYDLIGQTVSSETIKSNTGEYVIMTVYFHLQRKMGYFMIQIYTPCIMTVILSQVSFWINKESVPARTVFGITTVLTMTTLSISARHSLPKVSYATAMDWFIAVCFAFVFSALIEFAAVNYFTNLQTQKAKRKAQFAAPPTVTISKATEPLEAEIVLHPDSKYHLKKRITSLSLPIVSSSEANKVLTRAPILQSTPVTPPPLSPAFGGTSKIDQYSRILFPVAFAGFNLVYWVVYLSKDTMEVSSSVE

Consider `C#Cc1ccc2c(c1)C(=O)N1CC[C@H]1c1c(-c3nc(-c4ccccc4)no3)ncn1-2`, for which the inhibition (in general, the change of the read-out against control, counted positive when it falls) in assay [1] was 14%; in assay [3], 10%; in assay [4] it was 29%; in assay [5], 15%. Also, in assay [2], the Ki (commonly the equilibrium dissociation constant of an inhibitor or competing ligand from its target) was found to be 374 nM.

On to `CC(C)N(Cc1ncn2c1CN(C)C(=O)c1cc(Cl)ccc1-2)C(C)C`, for which the Ki in assay [6] was 8600 nM; in assay [2], 1350 nM; in assay [7], 4200 nM; in assay [9], 6270 nM; in assay [10], 12600 nM. Also, in assay [8], the Ratio was found to be 3.2.

Consider `C#Cc1ccc2c(c1)C(=O)N(C)Cc1c(C(=O)OC(C)(C)C)ncn1-2`, for which the Ki in assay [6] was 5.1 nM; in assay [2], 0.4 nM; in assay [7] it was 26.9 nM; in [9], 18.7 nM; in [10], 26.3 nM. Further, the Ratio in assay [8] was 67.3.

In the case of `CCOC(=O)c1ncn2c1CN(C)C(=O)c1cc(CC)ccc1-2`, the Ki in assay [6] was found to be 176 nM; in assay [2], 1.5 nM; in assay [7] it was 20.4 nM; in [9], 26.1 nM; in assay [10], 27 nM. The Ratio in [8] was 13.6.

Regarding `CN1Cc2c(C(=O)OC(C)(C)C)ncn2-c2ccc(N=C=S)cc2C1=O`, the Ki in [6] came to 30.7 nM; in [2], 2.5 nM; in assay [7], 17.1 nM; in assay [9] it was 50 nM; in assay [10], 33.7 nM. In [8], the Ratio is 6.8.

With `C#Cc1ccc2c(c1)C(=O)N1CCC[C@H]1c1c(-c3nc(CC)no3)ncn1-2`, the Ki in assay [6] stood at 150 nM; in assay [2], 2.4 nM; in assay [7], 86 nM; in assay [9], 85 nM; in [10] it was 40 nM. Also, the Ratio in [8] was found to be 36.

Turning to `CN1Cc2c(C(=O)OC(C)(C)C)ncn2-c2ccc(I)cc2C1=O`, the Ki in assay [6] is 4.6 nM; in [2], 0.38 nM; in [7] it was 9.7 nM; in [9], 10.9 nM; in [10], 11.2 nM. The Ratio in [8] was 25.5.

For the molecule `C#Cc1ccc2c(c1)C(=O)N1CC[C@H]1c1c(-c3nc(CC)no3)ncn1-2`, the Ki in assay [6] is 361 nM; in assay [2], 12.7 nM; in [7], 220 nM; in assay [9] it was 184 nM; in assay [10], 150 nM. In addition, the Ratio in assay [8] was found to be 17.

In the case of `C#Cc1ccc2c(c1)C(=O)N1CCC[C@H]1c1c(-c3nc(C(C)C)no3)ncn1-2`, the Ki was 333 nM in assay [6]; 4.8 nM in [2]; 73 nM in [7]; 97 nM in assay [9]; 85 nM in [10]. In assay [8], the Ratio was 15.

Take `CN1Cc2c(C(=O)OC(C)(C)C)ncn2-c2ccc(Cl)cc2C1=O`: the Ki in [6] stood at 4 nM; in [2], 0.65 nM; in assay [7] it was 17.3 nM; in [9], 29.1 nM; in assay [10], 21.6 nM. In [8], the Ratio was 26.6.

As to `CCCCCc1ncn2c1CN(C)C(=O)c1cc(Cl)ccc1-2`, the Ki in assay [6] came out at 960 nM; in assay [2] it was 369 nM; in assay [7], 2050 nM; in [9] it was 2910 nM; in assay [10] it was 2900 nM. In assay [8], the Ratio worked out at 5.6.

With `CCOC(=O)c1ncn2c1CN(C)C(=O)c1cc(C#N)ccc1-2`, the Ki in assay [6] was above 1000 nM; in [2] it was 6 nM; in assay [7], 10 nM; in assay [9] it was 19 nM; in assay [10] it was 45 nM. The Ratio in assay [8] worked out at 1.67.

On to `C#Cc1ccc2c(c1)C(=O)N(C)Cc1c(C(=O)OCC)ncn1-2`, for which the Ki came to 28.8 nM in assay [6]; 0.49 nM in assay [2]; 28.4 nM in assay [7]; 25.8 nM in assay [9]; 21.4 nM in assay [10]. Moreover, in [8], the Ratio was 58.

In the case of `C#Cc1ccc2c(c1)C(=O)N1CCC[C@H]1c1c(C(=O)OCC)ncn1-2`, the Ki in assay [6] came out at 126 nM; in assay [2], 1.3 nM; in assay [7], 59 nM; in assay [9], 27 nM; in assay [10], 44 nM. Further, the Ratio in assay [8] was determined as 45.

Take `CCc1ccc2c(c1)C(=O)N(C)Cc1c(C(=O)OC(C)(C)C)ncn1-2`: the Ki in assay [6] was 22.9 nM; in [2], 1.72 nM; in assay [7], 14.8 nM; in assay [9], 25.3 nM; in assay [10], 56 nM. The Ratio in assay [8] is 8.6.

The values are drawn from ChEMBL document CHEMBL1131143, “Predictive models for GABAA/benzodiazepine receptor subtypes: studies of quantitative structure-activity relationships for imidazobenzodiazepines at five recombinant GABAA/benzodiazepine receptor subtypes [alphaxbeta3gamma2 (x = 1-3, 5, and 6)] via comparative molecular field analysis” (J Med Chem, 1998).
